We go through 29 compounds from ChEMBL document CHEMBL1275347, “New fluoro derivatives of the pyrazolo[5,1-c][1,2,4]benzotriazine 5-oxide system: evaluation of fluorine binding properties in the benzodiazepine site on γ-aminobutyrric acid type A (GABA(A)) receptor. Design, synthesis, biological, and molecular modeling investigation” (J Med Chem, 2010).

Each structure is given as a SMILES string. Calls of active or inactive are those of the source. The calls are words filed in the database; no cut-off is given here.

For orientation: Ki means a dissociation constant, usually derived from enzyme kinetics or from competition with a known ligand. As usually defined, the inhibition is the drop in the measured response relative to a control, in per cent. The low end stands for little suppression, the high end for strong suppression.

Data set [1] in a line: Displacement of [3H]Ro15-1788 from GABA(A) receptor benzodiazepine site in bovine brain membrane. In kind it is cell membranes, Bos taurus. The method, boiled down:
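Bovine cerebral cortex membranes were diluted in 50 mM Tris-citrate pH 7.4 and used for [3H]Ro15-1788 displacement, with at least six test concentrations. Five experiments were run in triplicate. IC50 came from iterative curve fitting and Ki from Cheng-Prusoff, reported as mean ± SEM. Ki was derived only where inhibition at 10 μM exceeded 80%.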

For data set [2], the system named is Mus musculus. As to the kind of experiment: Toxicity in CD1 albino mouse assessed as number of falls from rod over 30 seconds at 10 mg/kg, po after 25 mins of drug administration by rotarod test. Type of data set: organism-based. Also on record: dose 10 mg/kg, route oral. The conditions noted are these: in vivo. The method, boiled down:
(§1)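 Rota-rod test in male CD-1 mice dosed po in 1% CMC. Falls from the rod were counted over 30 s, 25 min after dosing. Methods give the rod speed as 24 rpm; the table gives 16 rpm. Values are mean ± SEM.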

Data set [3] has as its system Mus musculus. As to the kind of experiment: Toxicity in CD1 albino mouse assessed as number of falls from rod over 30 seconds at 30 mg/kg, po after 25 mins of drug administration by rotarod test. In kind it is organism-based. More on the design: dose 30 mg/kg, route oral. The note with it: in vivo. The method, boiled down: as §1
Background: Falling from the rotarod earlier than controls is read as motor impairment.

Data set [4] deals with Mus musculus. As to the kind of experiment: Toxicity in CD1 albino mouse assessed as myorelaxant activity over 35 mins at 10 mg/kg, po by grip-strength meter assay. In kind it is organism-based. Also on record: dose 10 mg/kg, route oral. The conditions noted are these: in vivo. The method, boiled down: (§2)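 Grip-strength meter test in male CD-1 mice given compound po in 1% CMC 30 min before testing. Grip force was read in g at 35 min. Values are mean ± SEM.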

Data set [5] has as its system Mus musculus. As to the kind of experiment: Toxicity in CD1 albino mouse assessed as myorelaxant activity over 35 mins at 30 mg/kg, po by grip-strength meter assay. Also on record: dose 30 mg/kg, route oral. Type of data set: organism-based. The note with it: in vivo. The method, boiled down:
as §2

In data set [6] the test system is Mus musculus. Kind of data set: Anticonvulsant activity in CD1 albino mouse assessed as protection against pentylenetetrazole-induced shock and convulsion at 10 mg/kg, ip treated after 30 mins of pentylenetetrazole measured for 30 mins. In kind it is functional. The conditions noted are these: route intraperitoneal.
Data set [7] has as its system Mus musculus. Kind of data set: Anticonvulsant activity in CD1 albino mouse assessed as protection against pentylenetetrazole-induced shock and convulsion at 30 mg/kg, ip treated after 30 mins of pentylenetetrazole measured for 30 mins. Type of data set: functional. The note with it: route intraperitoneal.
In data set [8] the test system is Mus musculus. Kind of data set: Anxiolytic activity in CD1 albino mouse at 10 mg/kg, po by light/dark box test. Type of data set: functional, organism-based. More on the design: dose 10 mg/kg. The method, boiled down: (§3)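 Male CD-1 mice dosed po in 1% CMC 30 min before the light-dark box test. Each mouse was placed in the centre of the lit area facing away from the dark side and explored for 5 min. Transfers between compartments and time spent in the light were scored. n = 9-10 per group, mean ± SEM.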

Data set [9] concerns Mus musculus. Kind of data set: Anxiolytic activity in CD1 albino mouse at 10 mg/kg, po by light/dark box test in presence of 100 mg/kg, po flumazenil. In kind it is functional, organism-based.
In data set [10] the test system is Mus musculus. As to the kind of experiment: Anxiolytic activity in CD1 albino mouse assessed as sleeping time at 3 mg/kg, po pretreated 30 mins before test. Type of data set: functional. The method, boiled down:
(§4)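 Male CD-1 mice given compound po in 1% carboxymethylcellulose 30 min before ethanol (4 g/kg ip). Sleep time is the duration of loss of righting reflex, capped at 210 min. Values are mean ± SEM of treated mice.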

For data set [11], the system named is Mus musculus. As to the kind of experiment: Anxiolytic activity in CD1 albino mouse assessed as sleeping time at 10 mg/kg, po pretreated 30 mins before test. Type of data set: functional. The method, boiled down:
as §4

For data set [12], the system named is Mus musculus. Kind of data set: Effect on learning and memory process in CD1 albino mouse assessed as improvement in retention latency at 10 mg/kg, po after 24 hrs by passive avoidance test. Type of data set: functional, organism-based. More on the design: dose 10 mg/kg. The method, boiled down: (§5)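 Passive avoidance test in male CD-1 mice. Compounds were given po 30 min before training, and retention latency was tested 24 h later. n = 9-11 per group, mean ± SEM.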

For data set [13], the system named is Mus musculus. As to the kind of experiment: Effect on duration of loss of righting reflex in ethanol-induced in CD1 albino mouse at 3 mg/kg, po preincubated 30 mins before ethanol challenge. Type of data set: functional, organism-based. Also on record: dose 3 mg/kg. The method, boiled down:
as §4

In data set [14] the test system is Mus musculus. As to the kind of experiment: Effect on duration of loss of righting reflex in ethanol-induced in CD1 albino mouse at 10 mg/kg, po preincubated 30 mins before ethanol challenge. More on the design: dose 10 mg/kg. In kind it is functional, organism-based. The method, boiled down: as §4
Data set [15] relates to Mus musculus. As to the kind of experiment: Effect on learning and memory process in CD1 albino mouse assessed as improvement in retention latency at 100 mg/kg, po after 24 hrs by passive avoidance test. In kind it is functional, organism-based. More on the design: dose 100 mg/kg. The method, boiled down:
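Passive avoidance in male CD-1 mice; flumazenil suspended in 1% carboxymethylcellulose, dosed 30 min before training; retention test 24 h later, retention latency recorded. 9-11 mice per group; mean ± SEM versus control.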

For data set [16], the species on record is Bos taurus. As to the kind of experiment: Displacement of [3H]Ro15-1788 from GABA(A) receptor benzodiazepine site in bovine brain membrane at 10 uM. In kind it is cell membranes. The method, boiled down:
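Percent inhibition of specific [3H]Ro15-1788 binding to bovine cerebral cortex membranes in 50 mM Tris-citrate pH 7.4, measured with test compound at 10 μM.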
For orientation: In a radioligand displacement assay an active substance lowers the binding of a labelled ligand.

Data set [17] concerns Mus musculus. As to the kind of experiment: Effect on learning and memory process in CD1 albino mouse assessed as improvement in retention latency at 3 mg/kg, po after 24 hrs by passive avoidance test. Type of data set: functional, organism-based. Also on record: dose 3 mg/kg. The method, boiled down:
as §5

In data set [18] the test system is Mus musculus. As to the kind of experiment: Effect on learning and memory process in CD1 albino mouse assessed as improvement in retention latency at 30 mg/kg, po after 24 hrs by passive avoidance test. In kind it is functional, organism-based. Also on record: dose 30 mg/kg. The method, boiled down: as §5
Data set [19] relates to Mus musculus. As to the kind of experiment: Anxiolytic activity in CD1 albino mouse at 3 mg/kg, po by light/dark box test. Type of data set: functional, organism-based. Also on record: dose 3 mg/kg. The method, boiled down: as §3
In data set [20] the test system is Mus musculus. As to the kind of experiment: Anxiolytic activity in CD1 albino mouse at 30 mg/kg, po by light/dark box test. Type of data set: functional, organism-based. Also on record: dose 30 mg/kg. The method, boiled down: as §3
Data set [21] concerns Mus musculus. Kind of data set: Toxicity in CD1 albino mouse at 10 mg/kg, po in presence of 100 mg/kg, po flumazenil. In kind it is organism-based. The note with it: in vivo.
Data set [22] has as its system Mus musculus. Kind of data set: Anxiolytic activity in CD1 albino mouse assessed as sleeping time at 0.3 mg/kg, ip pretreated 20 mins before test. The conditions noted are these: route intraperitoneal. In kind it is functional. The method, boiled down:
(§6)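 Male CD-1 mice given diazepam ip (suspended in 1% carboxymethylcellulose) 20 min before test. Ethanol 4 g/kg ip injected […]; duration of loss of righting reflex taken as sleep time, capped at 210 min. Mean ± SEM; ANOVA with Scheffe post hoc test versus 1% CMC controls.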

Data set [23] concerns Mus musculus. Kind of data set: Anxiolytic activity in CD1 albino mouse assessed as sleeping time at 1 mg/kg, ip pretreated 20 mins before test. Type of data set: functional. The note with it: route intraperitoneal. The method, boiled down:
as §6

With `CCOC(=O)c1cnn2c1nnc1ccc(OC(F)F)cc12`, affinity in data set [1] was put at a Ki of 51.7 nM.
The compound `COc1ccccc1COC(=O)c1cnn2c1n[n+]([O-])c1ccc(C(F)(F)F)cc12` gave a Ki in data set [1] of 5.8 nM. The Activity in data set [2] stood at 0.2; in data set [3], 0.2; in data set [4], 51.7 g; in [5], 48.5 g; in [6] it was 0%; in data set [7], 0%. Also, in [8], the result was Active. Besides, the result in [9], in [12], in [13] and in data set [14] was inactive. Moreover, the Time is recorded as 36.2 s in [10] and 54.3 s in data set [11].
For `[O-][n+]1nc2c(Br)cnn2c2cc(C(F)(F)F)ccc21`, the affinity in [1] corresponds to a Ki of 139 nM.
As to `CCOC(=O)c1ncn2c1CN(C)C(=O)c1cc(F)ccc1-2`, in data set [15], the outcome was Active.
Regarding `O=C(c1cccs1)c1cnn2c1n[n+]([O-])c1ccc(C(F)(F)F)cc12`, the affinity in [1], expressed as Ki, was 164 nM.
Same read-out and setting: the figure for `[O-][n+]1nc2c(-c3ccoc3)cnn2c2cc(C(F)(F)F)ccc21` is 112 nM.
For `COc1ccccc1COC(=O)c1cnn2c1n[n+]([O-])c1cc(C(F)(F)F)ccc12`, in data set [16], the inhibition was found to be 38%.
In turn, `COc1ccccc1COc1ccc2c(c1)n1ncc(F)c1n[n+]2[O-]` registered a Ki in data set [1] of 3.19 nM.
As to `[O-][n+]1nc2c(F)cnn2c2cc(OCc3ccncc3)ccc21`, the Ki in data set [1] was 381 nM.
For `[O-][n+]1nc2c(F)cnn2c2cc(Cl)ccc21`, the inhibition in [16] is 50%.
On to `O=C(OCc1cccs1)c1cnn2c1nnc1ccc(OC(F)F)cc12`, for which the affinity in data set [1] corresponds to a Ki of 1.04 nM.
The same measure, in the same setting: the figure for `COc1ccccc1C(=O)c1cnn2c1n[n+]([O-])c1ccc(C(F)(F)F)cc12` is 1540 nM; for `[O-][n+]1nc2c(Cl)cnn2c2cc(C(F)(F)F)ccc21` it is 175 nM.
Consider `[O-][n+]1nc2c(I)cnn2c2cc(OC(F)F)ccc21`, for which the Ki in data set [1] was 2.47 nM. Moreover, in data set [6], the Activity is on record as 0%. In addition, the outcome in data set [8] was Active. Besides, the result in data set [17], in data set [12] and in data set [18] was inactive.
Regarding `O=C(OCc1cccs1)c1cnn2c1n[n+]([O-])c1ccc(C(F)(F)F)cc12`, in [1], the Ki turned out to be 10 nM. Moreover, the Activity in data set [2] is on record as 0.1; in [3], 0.2; in data set [4], 52.6 g; in data set [5], 57.9 g; in data set [6], 0%; in data set [7], 0%. Further, in data set [21], the Activity entry is “Non-toxic”. Further, the outcome in data set [8], in data set [19], in [20], in data set [17] and in data set [12] was Active. The Time stood at 48.6 s in data set [10] and 40.8 s in data set [11]. The outcome in data set [13] and in data set [14] was inactive.
With `[O-][n+]1nc2c(F)cnn2c2cc(OCc3ccco3)ccc21`, the Ki in data set [1] was 129 nM.
On the same count and under the same terms, the same measure for `[O-][n+]1nc2c(-c3ccsc3)cnn2c2cc(C(F)(F)F)ccc21`: 192 nM; for `CCOC(=O)c1cnn2c1n[n+]([O-])c1ccc(C(F)(F)F)cc12`: 316 nM.
`[O-][n+]1nc2c(F)cnn2c2cc(OCc3ccccc3OC(F)(F)F)ccc21` displayed an inhibition in [16] of 27%.
As for `C#CCOc1ccc2c(c1)n1ncc(F)c1n[n+]2[O-]`, the Ki in data set [1] is 268 nM.
Turning to `CCOC(=O)c1cnn2c1n[n+]([O-])c1ccc(OC(F)F)cc12`, in data set [1], affinity was put at a Ki of 5.75 nM.
`CN1C(=O)CN=C(c2ccccc2)c2cc(Cl)ccc21` [DIAZEPAM] came in with a Ki in data set [1] of 10 nM. Also, the Time in [22] was found to be 134.5 s; in [23], 14.5 s.
As to `[O-][n+]1nc2c(Br)cnn2c2ccc(C(F)(F)F)cc21`, the inhibition in data set [16] is 38%.
In turn, `[O-][n+]1nc2c(F)cnn2c2cc(OCc3cccs3)ccc21` registered a Ki in data set [1] of 93.3 nM.
Still for that read-out and setting: the figure for `[O-][n+]1nc2c(-c3cccs3)cnn2c2cc(C(F)(F)F)ccc21` is 57 nM.
On to `O=C(OCc1cccs1)c1cnn2c1n[n+]([O-])c1cc(C(F)(F)F)ccc12`, for which the inhibition in data set [16] was 34%.
As to `FC(F)Oc1ccc2nnc3c(I)cnn3c2c1`, the Ki in data set [1] was determined as 5.01 nM.
Turning to `CCOC(=O)c1cnn2c1n[n+]([O-])c1cc(C(F)(F)F)ccc12`, the inhibition in [16] came out at 3%.
On to `[O-][n+]1nc2c(I)cnn2c2cc(C(F)(F)F)ccc21`, for which, in data set [1], the Ki was 18 nM.
